A selection: hits, their analogues and other compounds. The true share with any hit is near 2.1%.
Thrombin inh: thrombin (human) inhibition; P00734; alpha-thrombin, Boc-VPR-AMC fluorogenic substrate cleavage; inhibition, % at 5 µM; 220,000 compounds, 0.26% hits;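 active = inhibition at or above 40%; inactive = inhibition below 40%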;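 also: 0% = enzyme with no compound and 100% = wells without enzyme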
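Material: human alpha-thrombin protein; Also added: Boc-VPR-AMC substrate, 15 µM final; Timing: enzyme reaction carried out at room temperature; Signal: fluorescence, ex 355 nm, em 460 nm; Measure: % inhibition of thrombin; Controls: enzyme without compound as high, wells lacking enzyme as low.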
EP2 modulator: modulators of human EP2 prostaglandin E2 receptor | P43116 | EP2-expressing cells, cAMP HTRF FRET, PGE2 co-stimulation | induction, % at 25 µM | 260,000 compounds, 0.83% hits | AID 940;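 active = compounds whose cAMP rise, as percent of the full-agonist control response, exceeds 60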;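 also: rat C6 glioma line stably carrying human EP2 under a CMV promoter; the protocol text gives 20 µM as final concentration; 100% = response of wells given 1 µM PGE2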
EP2 antag: blocks the human prostaglandin E2 receptor EP2; P43116; C6 glioma cells expressing human EP2, cAMP TR-FRET; cells stimulated with saturating PGE2; inhibition, % at 25 µM; 260,000 compounds, 0.52% hits; AID 1422;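 active = percent inhibition above 40 after rounding to a whole number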;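 also: rat C6 glioma host cells with rolipram phosphodiesterase inhibitor present; the protocol text gives 20 µM as final concentration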
KLK5 inh: inhibitors of human kallikrein 5; Q9Y337; recombinant hK5, fluorogenic AMC substrate cleavage; inhibition, % at 5 µM; 210,000 compounds, 0.59% hits; AID 873;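 active = inhibition of 40% or more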;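 also: 0% = enzyme controls without compound and 100% = no-enzyme blanks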
FXIIa inh 1536: blocks human coagulation factor XIIa protease activity | purified FXIIa, Boc-QGR-AMC fluorogenic substrate, 2 h | inhibition, % at 5 µM | 220,000 compounds, 0.3% hits | AID 800; in the data active = inhibition above about 40%;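 also: 0% = enzyme with no compound and 100% = blank without enzyme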
FXIa inh 1536: factor XIa (human) inhibition; 220,000 compounds, 0.14% hits; P03951; inhibition, % at 5 µM; purified FXIa, Boc-Glu-Ala-Arg-AMC fluorogenic substrate;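 active = inhibition of at least 40%; inactive = inhibition below 40%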;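 also: fluorescence of freed AMC excited at 355 nm; 0% = enzyme without compound and 100% = no enzyme blank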
Target sequence (P03951 19-387 limits assumed): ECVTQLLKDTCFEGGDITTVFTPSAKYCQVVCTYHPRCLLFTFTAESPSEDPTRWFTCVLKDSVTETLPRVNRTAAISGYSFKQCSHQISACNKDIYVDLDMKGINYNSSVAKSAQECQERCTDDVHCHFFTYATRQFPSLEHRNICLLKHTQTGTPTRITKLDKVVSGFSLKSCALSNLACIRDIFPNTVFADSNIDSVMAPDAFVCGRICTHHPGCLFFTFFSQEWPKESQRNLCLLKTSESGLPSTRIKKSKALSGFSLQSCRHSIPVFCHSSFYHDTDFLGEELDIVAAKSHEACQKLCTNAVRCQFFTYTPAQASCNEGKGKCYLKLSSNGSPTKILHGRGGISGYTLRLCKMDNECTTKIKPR
Target sequence (P03951 388-625 limits assumed): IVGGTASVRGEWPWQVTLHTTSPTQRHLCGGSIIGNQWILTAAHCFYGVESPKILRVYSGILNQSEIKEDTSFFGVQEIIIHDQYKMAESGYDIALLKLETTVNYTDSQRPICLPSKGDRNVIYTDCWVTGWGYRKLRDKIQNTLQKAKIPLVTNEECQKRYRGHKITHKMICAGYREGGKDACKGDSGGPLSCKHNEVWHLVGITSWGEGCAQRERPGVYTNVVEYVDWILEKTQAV
* hit, by the source's call; . = not tested or not shown.

SMILES	Thrombin inh	EP2 modulator	EP2 antag	KLK5 inh	FXIIa inh 1536	FXIa inh 1536
COc1cccc(CN2CCN(C(=O)Cc3ccccc3F)[C@@H](C)C2)c1	.	-29	.	.	.	.
C=CCn1ncc(CN2C3CCC2CC(O)(c2ccc(OC)cc2)C3)c1C (stereo unspecified)	.	33	10	.	.	.
CCc1ccccc1NC(=O)CNC1CCCCC1	-4	8	3	7	4	2
COc1ccc(CN2CCN(C(=O)COc3ccc(C)cc3)CC2)c(OC)c1OC	.	-57	14	.	.	.
CNCCc1ccc(O)c(O)c1	.	71*	13	.	.	.
O=C(c1cccnc1)C1CCCN(Cc2nc(-c3cnccn3)no2)C1 (stereo unspecified)	30	-27	9	26	41*	37
Cc1c(O)c(O)cc2c1CC=C1[C@@]2(C)CC[C@@]2(C)C3C[C@](C)(C(=O)O)CC[C@]3(C)CC[C@]12C (stereo partly specified)	.	4	8	.	.	.
COc1cc2c(cc1OC)C13CCN4CC5=CCOC6CC(=O)N2C1C6C5CC43 (stereo unspecified) (tested in a mixture with another compound)	0	8	10	4	8	12
Cc1ccc(-c2nc(C)sc2CC(=O)N2CCCCC2CN2CCCC2)c(C)c1 (stereo unspecified)	.	-52	7	.	.	.
CC[n+]1c(/C=C/N(C)c2ccccc2)sc2ccc(Cl)cc21	3	-27	5	3	13	3
CCOC(=O)c1ccc(N=C(c2ccccc2)c2c(O)n(C)c(=O)n(C)c2=O)cc1	-8	11	17	43*	-1	-13
C#CCOc1ccc(CN2C3CCC2CC(O)(c2nccn2C)C3)cc1 (stereo unspecified)	.	-21	10	.	.	.
Nc1nc(N)c(N=Nc2ccc([As](=O)(O)O)c(O)c2)c(N)n1	.	5	36	.	.	.
COC(=O)C(O)(c1c(C)[nH]n(-c2ccccc2)c1=O)C(F)(F)F (stereo unspecified)	13	18	4	99*	23	11
CCn1cc(CN2C3CCC2CC(O)(c2ccccc2F)C3)cn1 (stereo unspecified)	.	-4	4	.	.	.
O=C(N/N=C/c1c(O)n(CCc2ccccc2)c(=O)[nH]c1=O)c1ccncc1	50*	2	6	-28	-2	-6
OC(CN1CC=C(c2ccc(F)cc2)CC1)c1ccc2c(c1)OCCO2 (stereo unspecified)	.	-85	10	.	.	.
O=C(O)C[C@H]1OCC=C2CN3CC[C@]45C6=CC(=O)C(=O)C([N+](=O)[O-])=C6N[C@H]4[C@H]1[C@H]2C[C@H]35	.	-9	41*	.	.	.
COc1ccccc1CN(CCN(C)C)C(=O)Cc1ccc2c(c1)OCCO2	.	-2	4	.	.	.
CCC(=O)c1cn(Cc2ccccc2F)c2ccccc12	.	50	7	.	.	.
O=C(c1cccn2c(=O)c3ccc(Cl)cc3nc12)N1CCC2(CC1)OCCO2	-20	7	.	-2	9	21
Nc1nc(N)c(N=Nc2ccc([As](=O)(O)O)cc2)c(=O)[nH]1	.	23	42*	.	.	.
O=C(CN1C2CCC1CC(O)(c1ccco1)C2)N(C1CCCCC1)C1CCCCC1 (stereo unspecified)	.	-73	.	.	.	.
Clc1ccc(Cl)c2c1NC(c1cccnc1)C1CC=CC21 (stereo unspecified)	.	87*	7	.	.	.
CCCn1cc(CN2CCCC(C(=O)c3cccc(OC)c3)C2)c(C)n1 (stereo unspecified)	-7	-18	7	21	75*	32
SMILES	Thrombin inh	EP2 modulator	EP2 antag	KLK5 inh	FXIIa inh 1536	FXIa inh 1536
O=C(NC1CN2CCC1CC2)c1cc(-c2ccccn2)n[nH]1 (stereo unspecified)	.	11	4	.	.	.
CCC1=C(C[C@H]2NCCc3cc(OC)c(OC)cc32)C[C@H]2c3ccccc3CCN2C1	.	21	52*	.	.	.
COc1cccc(CN2CCN(C(=O)Cc3ccc(F)cc3)[C@@H](C)C2)c1	.	-25	.	.	.	.
COc1ccccc1CN(CCN(C)C)C(=O)Cc1c(C)[nH]c2c(C)cccc12	.	-78	10	.	.	.
CC1(C)CCC(C)(C)c2c1ccc(O)c2Cc1c(O)ccc2c1C(C)(C)CCC2(C)C	.	23	45*	.	.	.
Cn1nc(CC(=O)N2CCCCC2CN2CCCC2)c2ccccc2c1=O (stereo unspecified)	.	-33	6	.	.	.
C=Cn1cc(CN2C3CCC2CC(O)(c2nccn2C)C3)c(C)n1 (stereo unspecified)	.	-7	5	.	.	.
O=C(CN1C(=O)CN=C(c2ccccc2)c2c1sc1c2CCCC1)N1CCOCC1	.	20	12	.	.	.
Cc1ccc(C2(c3ccc(C)c(O)c3C)CCN(C)CC2)c(C)c1O	.	-45	112*	.	.	.
CCCCn1c(N)c(C(=O)NCc2cccs2)c2nc3ccccc3nc21	-6	62*	2	-35	-2	-15
O=C(O)C[SH+]CC(=O)O.O=C(O)C[SH+]CC(=O)O.[Cu]	.	17	44*	.	.	.
Cn1c(N2CCNCC2)nc2c1c(=O)[nH]c(=O)n2C	.	7	17	.	.	.
Nc1ccncc1Cl	16	-12	18	41*	28	32
CC(=O)N1CCCc2cc(C(O)CN3CC=C(c4ccc(Cl)cc4)CC3)ccc21 (stereo unspecified)	.	-64	13	.	.	.
CN(C)c1ccc(/C=C/c2cc[n+](C)c3ccccc23)cc1	2	-87	56*	-20	-2	-3
C[C@]12CC[C@H](O)C[C@@H]1CC[C@H]1[C@H]2CC[C@@]2(C)[C@H](C3=CC(=O)OC3)[C@H](O)C[C@]12O	.	4	43*	.	.	.
O=c1c2ccccc2nc(SCC2CCCCO2)n1-c1ccccc1 (stereo unspecified)	-3	64*	7	-10	7	7
CCCSc1nc2ccccc2c(=O)n1-c1ccccc1C	.	75*	15	.	.	.
COc1ccc(-n2c(SC)nc3ccccc3c2=O)cc1	-5	26	-2	-20	5	-6
